Common to all, as to format: functional, cell-based
Experiment [1] concerns P388. The experiment in a line: Cytotoxicity against mouse P388 cells by MTT assay. The method, boiled down:
(§1)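 MTT read-out on HL-60 and P-388 cell lines, with adriamycin as the positive control. IC50 values are means of three independent experiments.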

The test system of experiment [2] is HL-60. Briefly: Cytotoxicity against human HL60 cells by MTT assay. Put shortly: as §1
Experiment [3] relates to A549. Briefly: Cytotoxicity against human A549 cells by SRB assay. Put shortly:
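SRB staining assay on A-549 cells, run alongside an adriamycin positive control. IC50 values are means of three independent experiments.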

Data on 13 compounds can be found in ChEMBL document CHEMBL1795281, “Prenylated Polyhydroxy-p-terphenyls from Aspergillus taichungensis ZHN-7-07” (J Nat Prod, 2011).

SMILES strings stand for the structures.

For the compound `COc1ccc(-c2cc(OC)c3c(oc4cc(O)c(O)cc43)c2OC)cc1` [CANDIDUSIN C], the IC50 in experiment [1] is 96.9 µM; in experiment [2], 16.5 µM; in experiment [3] it was 83.6 µM.
For `COc1cc2oc3c(OC)c(-c4ccc(O)c(CC=C(C)C)c4)cc(OC)c3c2cc1O` [PRENYLCANDIDUSIN C], in that order: 75.7 µM, 10.1 µM and 12.3 µM.
As for `COc1cc(-c2ccccc2)c(OC)c(O)c1-c1ccc(O)c(O)c1`, the figures for the half-maximal inhibitory concentration (IC50) in experiment [1], in experiment [2] and in experiment [3] were 2.7 µM, 9.89 µM and 40.7 µM, respectively.
On to `COc1cc(-c2ccc(O)cc2)c(OC)c(O)c1-c1cc(O)c(O)c(CC=C(C)C)c1` [PRENYLTERPHENYLLIN C], for which the concentration for half-maximal inhibition (IC50) in experiment [1] was 86.2 µM; in experiment [2], 28.2 µM; in experiment [3], above 100 µM.
Taken in the same sequence, the figures for `COc1cc(-c2ccc(O)c(CC=C(C)C)c2)c(OC)c(O)c1-c1ccc(O)c(O)c1` [PRENYLTERPHENYLLIN A] were 10.9 µM, 1.53 µM and 8.32 µM.
For `COc1c(-c2ccc(O)c(CC=C(C)C)c2)cc(OC)c2c1oc1cc(O)c(O)cc12` [PRENYLCANDIDUSIN A], in that order: 16.5 µM, 11.8 µM and 53.2 µM.
Taken in the same sequence, the figures for `COc1cc(-c2ccc(O)c(CC=C(C)C)c2)c(OC)c(O)c1-c1ccc(O)cc1` [PRENYLTERPHENYLLIN B] were 12.6 µM, 38.6 µM and above 100 µM.
With `COc1cc(-c2ccc(O)c(O)c2)c(OC)c(O)c1-c1ccc(O)c(O)c1`, the half-inhibitory concentration (IC50) in experiment [1] turned out to be 9.13 µM; in experiment [2] it was 11 µM; in experiment [3], 14.3 µM.
For `COc1cc(-c2ccc(O)cc2)c(OC)c(O)c1-c1ccc(O)c(O)c1`, in that order: 28.1 µM, 9.86 µM and 34.7 µM.
In the case of `COc1c(-c2ccc(O)cc2)cc(OC)c2c1oc1cc(O)c(O)cc12` [CANDIDUSIN A], the results for the 50% inhibitory concentration (IC50) in experiment [1], in experiment [2] and in experiment [3] were 46.8 µM, 77.6 µM and 19.3 µM, respectively.
Consider `COc1cc(-c2ccc(O)cc2)c(OC)c(O)c1-c1ccc(O)c(CC=C(C)C)c1` [PRENYLTERPHENYLLIN], for which the figures for the IC50 in experiment [1], in experiment [2] and in experiment [3] were 1.99 µM, 2.75 µM and 3.62 µM, respectively.
For the compound `COc1cc(-c2ccc(O)cc2)c(OC)c(O)c1-c1ccc(O)cc1` [TERPHENYLLIN], the concentration for half-maximal inhibition (IC50) in experiment [1] turned out to be 17.8 µM; in experiment [2], 11 µM; in experiment [3] it was 12.2 µM.
Consider `COc1cc2oc3c(OC)c(-c4ccc(O)c(CC=C(C)C)c4)cc(OC)c3c2cc1OC` [PRENYLCANDIDUSIN B], for which the IC50 in experiment [1] came out at 1.57 µM; in experiment [2], 76.7 µM; in experiment [3], 8.61 µM.
